Measured values taken from ChEMBL document CHEMBL1142436, “Design and synthesis of 4-substituted indolo[3,2-e][1,2,3]triazolo[1,5-a]pyrimidine derivatives with antitumor activity” (2008).

Columns and labels:
Type in all cases: functional
HOP-92 = assay: Growth inhibition of human HOP92 cells after 48 hrs; details: HOP-92, 48 h
Summary of the method: (§1)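 NCI ~60-line screen. Cells were grown in RPMI 1640 with 5% FBS and 2 mM L-glutamine and plated at 5000–40000 cells/well. After a 24 h preincubation, five drug concentrations from DMSO stocks were added for 48 h at 37 °C. Cells were TCA-fixed, stained with SRB and read at 515 nm. GI50 was taken from time-zero and control absorbances and reported as pGI50.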

HT-29 = assay: Growth inhibition of human HT29 cells after 48 hrs; details: HT-29, 48 h; summary of the method: as §1
UACC-257 = assay: Growth inhibition of human UACC257 cells after 48 hrs; details: UACC-257, 48 h
Summary of the method: (§2)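 NCI 60-line screen: cells in RPMI 1640 with 5% FBS and 2 mM L-glutamine, plated at 5000–40000 cells/well, grown 24 h (37 °C, 5% CO₂), then exposed to five 10-fold or ½-log dilutions (DMSO stock) for 48 h. Fixed with TCA (final 10% for adherent cells, 16% for suspension cells), then SRB stained with absorbance at 515 nm. GI50 from percentage growth relative to time-zero and control wells.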

RXF 393 = assay: Growth inhibition of human RXF393 cells after 48 hrs; details: RXF 393, 48 h; summary of the method: as §1
[1] = Growth inhibition of human HS578T cells after 48 hrs; details: Hs-578T; summary of the method: as §1
DU-145 = assay: Growth inhibition of human DU145 cells after 48 hrs; details: DU-145, 48 h; summary of the method: as §1
SNB-75 = assay: Growth inhibition of human SNB75 cells after 48 hrs; details: SNB-75, 48 h; summary of the method: as §2
MOLT-4 = assay: Growth inhibition of human MOLT4 cells after 48 hrs; details: MOLT-4, 48 h; summary of the method: as §1
UO-31 = assay: Growth inhibition of human UO31 cells after 48 hrs; details: UO-31, 48 h; summary of the method: as §2
CCRF-CEM = assay: Growth inhibition of human CCRF-CEM cells after 48 hrs; summary of the method: as §1
NCI-H23 = assay: Growth inhibition of human NCI-H23 cells after 48 hrs; details: Homo sapiens, NCI-H23, 48 h; summary of the method: as §1
COLO 205 = assay: Growth inhibition of human COLO205 cells after 48 hrs; details: COLO 205, 48 h; summary of the method: as §1
IGROV-1 = assay: Growth inhibition of human IGROV1 cells after 48 hrs; details: IGROV-1, 48 h; summary of the method: as §1
SF-539 = assay: Growth inhibition of human SF539 cells after 48 hrs; details: SF-539, 48 h; summary of the method: as §1
HCC 2998 = assay: Growth inhibition of human HCC2998 cells after 48 hrs; details: HCC 2998, 48 h; summary of the method: as §1
SR = assay: Growth inhibition of human SR cells after 48 hrs; summary of the method: as §2
SK-OV-3 = assay: Growth inhibition of human SKOV3 cells after 48 hrs; details: SK-OV-3, 48 h; summary of the method: as §2
SK-MEL-28 = assay: Growth inhibition of human SK-MEL28 cells after 48 hrs; details: SK-MEL-28, 48 h; summary of the method: as §1
SNB-19 = assay: Growth inhibition of human SNB19 cells after 48 hrs; details: SNB-19, 48 h; summary of the method: as §2
ACHN = assay: Growth inhibition of human ACHN cells after 48 hrs; summary of the method: as §1
SN12C = assay: Growth inhibition of human SN12C cells after 48 hrs; summary of the method: as §2
LOX IMVI = assay: Growth inhibition of human LOXIMVI cells after 48 hrs; summary of the method: as §1
NCI-H522 = assay: Growth inhibition of human NCI-H522 cells after 48 hrs; details: NCI-H522, 48 h; summary of the method: as §1
OVCAR-4 = assay: Growth inhibition of human OVCAR4 cells after 48 hrs; details: OVCAR-4, 48 h; summary of the method: as §1
OVCAR-3 = assay: Growth inhibition of human OVCAR-3 cells after 48 hrs; details: OVCAR-3, 48 h; summary of the method: as §1
A549 = assay: Growth inhibition of human A549 cells after 48 hrs; details: A549, 48 h; summary of the method: as §1
OVCAR-5 = assay: Growth inhibition of human OVCAR5 cells after 48 hrs; details: OVCAR-5, 48 h; summary of the method: as §1
HCT-15 = assay: Growth inhibition of human HCT15 cells after 48 hrs; details: HCT-15, 48 h; summary of the method: as §1
NCI-H226 = assay: Growth inhibition of human NCI-H226 cells after 48 hrs; details: NCI-H226, 48 h; summary of the method: as §1
U-251 = assay: Growth inhibition of human U251 cells after 48 hrs; details: U-251, 48 h; summary of the method: as §2
KM12 = assay: Growth inhibition of human KM12 cells after 48 hrs; details: KM12, 48 h; summary of the method: as §1
T47D = assay: Growth inhibition of human T47D cells after 48 hrs; summary of the method: as §2
SF-295 = assay: Growth inhibition of human SF295 cells after 48 hrs; details: SF-295, 48 h; summary of the method: as §1
SF-268 [2] = assay: Growth inhibition of human SF268 cells after 48 hrs; details: SF-268, 48 h; summary of the method: as §1
HCT-116 = assay: Growth inhibition of human HCT116 cells after 48 hrs; details: HCT-116, 48 h; summary of the method: as §1
NCI-H322M = assay: Growth inhibition of human NCI-H322M cells after 48 hrs; summary of the method: as §1
EKVX = assay: Growth inhibition of human EKVX cells after 48 hrs; summary of the method: as §1
MCF7 [3] = assay: Growth inhibition of human MCF7 cells after 48 hrs; details: MCF7, 48 h; summary of the method: as §1
NCI-H460 [4] = assay: Growth inhibition of human NCI-H460 cells after 48 hrs; details: NCI-H460, 48 h; summary of the method: as §1
HL-60 = assay: Growth inhibition of human HL60 cells after 48 hrs; details: HL-60, 48 h; summary of the method: as §1
TK-10 = assay: Growth inhibition of human TK10 cells after 48 hrs; details: TK-10, 48 h; summary of the method: as §2
UACC-62 = assay: Growth inhibition of human UACC62 cells after 48 hrs; details: UACC-62, 48 h; summary of the method: as §2
Malme-3M = assay: Growth inhibition of human MALME3M cells after 48 hrs; summary of the method: as §1
SW-620 = assay: Growth inhibition of human SW620 cells after 48 hrs; details: SW-620, 48 h; summary of the method: as §2
HOP-62 = assay: Growth inhibition of human HOP62 cells after 48 hrs; details: HOP-62, 48 h; summary of the method: as §1
SK-MEL-2 = assay: Growth inhibition of human SK-MEL2 cells after 48 hrs; details: SK-MEL-2, 48 h; summary of the method: as §1
OVCAR-8 = assay: Growth inhibition of human OVCAR8 cells after 48 hrs; details: OVCAR-8, 48 h; summary of the method: as §1
MDA-MB-231 = assay: Growth inhibition of human MDA-MB-231 cells after 48 hrs; details: MDA-MB-231, 48 h; summary of the method: as §1
MDA-MB-435 = assay: Growth inhibition of human MDA-MB435 cells after 48 hrs; details: MDA-MB-435, 48 h; summary of the method: as §1
NCI/ADR-RES = assay: Growth inhibition of human NCI/ADR-RES cells after 48 hrs; summary of the method: as §1
K562 = assay: Growth inhibition of human K562 cells after 48 hrs; details: K562, 48 h; summary of the method: as §1
M14 = assay: Growth inhibition of human M14 cells after 48 hrs; details: M14, 48 h; summary of the method: as §1
BT-549 = assay: Growth inhibition of human BT549 cells after 48 hrs; details: BT-549, 48 h; summary of the method: as §1
SK-MEL-5 = assay: Growth inhibition of human SK-MEL5 cells after 48 hrs; details: SK-MEL-5, 48 h; summary of the method: as §1
786-0 = assay: Growth inhibition of human 786-0 cells after 48 hrs; details: 786-0, 48 h; summary of the method: as §1
RPMI-8226 = assay: Growth inhibition of human RPMI8226 cells after 48 hrs; details: RPMI-8226, 48 h; summary of the method: as §1
PC-3 = assay: Growth inhibition of human PC3 cells after 48 hrs; details: PC-3, 48 h; summary of the method: as §1
CAKI-1 = assay: Growth inhibition of human CAKI1 cells after 48 hrs; details: CAKI-1, 48 h; summary of the method: as §1
A498 = assay: Growth inhibition of human A498 cells after 48 hrs; details: A498, 48 h; summary of the method: as §1
NCI-H460 [5] = assay: Antitumor activity against human NCI-H460 cells at 0.1 mM after 48 hrs
Summary of the method: (§3)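 Prescreen run under the NCI Developmental Therapeutic Program. Agents were tested at a single concentration of 10^-4 M against a three-line panel (MCF7, NCI-H460, SF-268).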

MCF7 [6] = assay: Antitumor activity against human MCF7 cells at 0.1 mM after 48 hrs; summary of the method: as §3
SF-268 [7] = assay: Antitumor activity against human SF268 cells at 0.1 mM after 48 hrs; summary of the method: as §3

COC(=O)C(Cc1c[nH]cn1)NC(=O)CNC(=O)CCCn1c(=O)c2c3ccccc3n(C)c2n2nnc(-c3ccccc3)c12 (stereo not given)
30.2 µM: GI50 (PC-3)
> 100 µM: GI50 (HOP-92) | GI50 (HT-29) | GI50 (UACC-257) | GI50 (RXF 393) | GI50 [1] | GI50 (DU-145) | GI50 (SNB-75) | GI50 (MOLT-4) | GI50 (UO-31) | GI50 (CCRF-CEM) | GI50 (NCI-H23) | GI50 (COLO 205) | GI50 (SF-539) | GI50 (HCC 2998) | GI50 (SR) | GI50 (SK-OV-3) | GI50 (SK-MEL-28) | GI50 (SNB-19) | GI50 (ACHN) | GI50 (SN12C) | GI50 (LOX IMVI) | GI50 (NCI-H522) | GI50 (OVCAR-4) | GI50 (OVCAR-3) | GI50 (A549) | GI50 (OVCAR-5) | GI50 (HCT-15) | GI50 (NCI-H226) | GI50 (U-251) | GI50 (KM12) | GI50 (T47D) | GI50 (SF-295) | GI50 (SF-268 [2]) | GI50 (HCT-116) | GI50 (NCI-H322M) | GI50 (EKVX) | GI50 (MCF7 [3]) | GI50 (NCI-H460 [4]) | GI50 (HL-60) | GI50 (TK-10) | GI50 (UACC-62) | GI50 (Malme-3M) | GI50 (SW-620) | GI50 (HOP-62) | GI50 (SK-MEL-2) | GI50 (OVCAR-8) | GI50 (MDA-MB-231) | GI50 (MDA-MB-435) | GI50 (NCI/ADR-RES) | GI50 (K562) | GI50 (M14) | GI50 (BT-549) | GI50 (SK-MEL-5) | GI50 (786-0) | GI50 (RPMI-8226) | GI50 (CAKI-1) | GI50 (A498)
72.4 µM: GI50 (IGROV-1)

Cn1c2ccccc2c2c(=O)n(CCCC(=O)O)c3c(-c4ccccc4)nnn3c21
80%: Activity (MCF7 [6])
87%: Activity (SF-268 [7])
95%: Activity (NCI-H460 [5])

CCOC(=O)CCCn1c(=O)c2c3ccccc3n(C)c2n2nnc(-c3ccccc3)c12
110%: Activity (SF-268 [7])
114%: Activity (MCF7 [6])
95%: Activity (NCI-H460 [5])
